# Source: PubChem
# RGS4 pot: RGS4 potentiators or activators, primary screen, cell-based, HEK293 M3R inducible RGS4, calcium flux. carbachol calcium flux Fluo4; hits give low values. B-score at 10 µM. 310,000 compounds, 0.92% hits. AID 463111, 2010;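 active means B-score of the integrated calcium signal more than 4 SD below the library mean, with starting fluorescence not abnormally high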;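 further: negative B-score means reduced calcium response which marks RGS4 activation or potentiation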
#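 test system = HEK293 cells with stable M3R and inducible RGS4 | schedule = recording 10 s baseline at 1 Hz, 100 s post-agonist | technique = Fluo4-AM (2 µM) calcium-flux fluorescence, kinetic read | measure = Agonist-evoked peak-minus-minimum fluorescence over baseline, integrated ratio, B score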
# MrgX1 agonist: agonists of human MrgX1 receptor, primary screen, HEK293 cells, Fluo-4 calcium flux; 310,000 compounds, 0.44% hits; Fluo-4 calcium fluorescence, agonist mode; hits give high values; B-score at 10 µM; Mas-related G-protein coupled receptor member X1 (Homo sapiens), Q96LB2; AID 588627, 2011;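 active means calcium response B-score plate-corrected fluorescence ratio at least 3 library SD, with starting fluorescence B-score inside 5 SD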
# Target sequence (Q96LB2 whole entry, looked up): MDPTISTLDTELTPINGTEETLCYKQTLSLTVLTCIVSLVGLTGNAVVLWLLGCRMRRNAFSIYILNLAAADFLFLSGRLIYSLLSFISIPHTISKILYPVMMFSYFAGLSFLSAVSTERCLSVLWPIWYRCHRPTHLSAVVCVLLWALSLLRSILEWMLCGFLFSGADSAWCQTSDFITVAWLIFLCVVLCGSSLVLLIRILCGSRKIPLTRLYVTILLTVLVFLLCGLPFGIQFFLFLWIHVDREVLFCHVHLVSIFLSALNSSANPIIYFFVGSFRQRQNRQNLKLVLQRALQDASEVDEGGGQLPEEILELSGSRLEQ
#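 times = overnight plating, then 30 min 37 °C plus 30 min room-temperature dye loading | assay system = stable human MrgX1 HEK293 cell line | input = fifteen thousand cells per well | signal = kinetic calcium dye fluorescence, Fluo-4 NW | dosing = compound delivered in addition one of three | read-out = B-scored fluorescence response ratio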
# MrgX1 allo act: positive allosteric modulators of MrgX1, primary screen, HEK293 cells, Fluo-4 calcium flux; B-score at 10 µM; 310,000 compounds, 0.63% hits; Mas-related G-protein coupled receptor member X1 (Homo sapiens), Q96LB2; FDSS; hits give high values;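 active means plate-corrected calcium response at least 3 library SD above typical, normal starting fluorescence, not activating the receptor alone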;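 further: compound read alongside a low EC10 to EC30 dose of BAM8-22 agonist; peak minus trough fluorescence over baseline measured at the second addition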
# MrgX1 antagonist: antagonists of human MrgX1 receptor, primary screen, HEK293 cells, Fluo-4 calcium flux; BAM8-22 antagonism; hits give low values; B-score at 10 µM; 310,000 compounds, 1.3% hits; AID 588676, 2011;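 active means calcium-response B-score plate-corrected more than 3 library SD below zero, starting fluorescence within 5 deviations, no agonist response on first addition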;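 further: peak minus trough fluorescence over baseline after final BAM8-22 challenge near maximal dose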
# RGS4 inh: RGS4 inhibitors, primary screen, cell-based, HEK293 M3R inducible RGS4, calcium flux. B-score at 10 µM. Regulator of G-protein signaling 4 (Homo sapiens), P49798. Fluo-4 calcium flux; hits give high values; triggered by carbachol at its EC20. 310,000 compounds, 0.45% hits;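 active means B-score, a plate-corrected calcium signal, over three deviations above library mean, with baseline fluorescence within five deviations of library mean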;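 further: RGS4 expression induced by doxycycline in cells with stable M3 receptor; B-score is computed from the integrated fluorescence ratio over baseline after carbachol; higher B-score means a larger calcium signal and so more RGS4 inhibition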
# Target sequence (P49798 whole entry, looked up): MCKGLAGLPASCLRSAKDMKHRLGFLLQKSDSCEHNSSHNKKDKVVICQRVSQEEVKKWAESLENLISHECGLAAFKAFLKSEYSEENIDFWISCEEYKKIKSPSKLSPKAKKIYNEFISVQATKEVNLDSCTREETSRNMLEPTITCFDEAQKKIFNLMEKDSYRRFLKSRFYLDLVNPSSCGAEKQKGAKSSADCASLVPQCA
# MrgX1 allo conf: MrgX1 positive allosteric modulators, duplicate retest, confirmation, HEK293 cells, Fluo-4 calcium flux. shares compounds with MrgX1 allo act. Fluo-4 calcium fluorescence, FDSS. activation (ratio percentage), % at 10 µM. 1,200 compounds, 13% hits. AID 602413, 2012;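 active means ratio at least 3 SD above the weak peptide control, stable starting fluorescence, no direct agonism earlier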;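 further: compound followed by low BAM8-22 agonist challenge near EC20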
# HEK293 Ca flux: nonspecific calcium signal in parental HEK293, confirmation, counter-screen for MrgX1 antagonist project, parental HEK293 cells, Fluo-4 calcium flux | shares compounds with MrgX1 antagonist | Fluo-4 calcium fluorescence, FDSS | fluorescence ratio F(max-min)/F0 at 10 µM | 4,000 compounds, 2% hits | AID 624111, 2012;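 active means duplicate-averaged calcium fluorescence ratio at least three times the standard deviation of buffer wells, a nonspecific response in parental cells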
# HEK293 Ca counter: calcium response in parental HEK293 cells, primary screen, counter-screen for MrgX1 allosteric activator project, cell-based, Fluo-4 calcium flux, duplicate. Fluo-4 fluorescence ratio; hits give high values. 4,000 compounds, 0.4% hits. shares compounds with MrgX1 antagonist. fluorescence ratio F(max-min)/F0 at 10 µM;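 active means calcium fluorescence ratio, averaged over duplicates, at least 3 SD of the buffer-well ratio, meaning a nonspecific response in receptor-free cells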;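 further: untransfected parental HEK293 lacking MrgX1 used as counterscreen for MrgX1 allosteric activators; fluorescence change taken during the second addition on a kinetic imager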
# HEK293 Ca cntr2: calcium response in parental HEK293 cells, primary screen, counter-screen for MrgX1 agonist project, cell-based, Fluo-4 calcium flux, duplicate, agonist mode; fluorescence ratio F(max-min)/F0 at 10 µM; shares compounds with MrgX1 antagonist; 4,000 compounds, 8.7% hits; Fluo-4 calcium fluorescence (FDSS); hits give high values;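 active means calcium fluorescence ratio at least three times the spread of buffer wells, meaning a non-specific response in parental cells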
# A number is an active result; . = inactive; / = no result given. Only some compounds are listed: those with a hit (about 3.5% of all), similar ones and a draw of the others.
SMILES,RGS4 pot,MrgX1 agonist,MrgX1 allo act,MrgX1 antagonist,RGS4 inh,MrgX1 allo conf,HEK293 Ca flux,HEK293 Ca counter,HEK293 Ca cntr2
COc1ccc(CC(=O)Nc2ccccc2Oc2ccccc2)cc1,.,.,8.3,.,.,.,.,.,.
COc1ccc(-c2csc3nc(C)nc(N4CCN(C(C)=O)CC4)c23)cc1OC,.,.,.,.,.,/,/,/,/
Cc1ccc(C#CC[N+]2(C)CCCCC2)cc1,.,.,.,.,.,/,/,/,/
COc1ccc(S(=O)(=O)Nc2ccccc2-c2nc3ccccc3[nH]c2=O)cc1,.,.,.,.,.,/,/,/,/
CCOc1ccc(/C=N/OC(C)C(=O)NCc2ccc3c(c2)OCO3)cc1 (stereo not given),.,.,.,.,.,/,/,/,/
Cc1nnc(SCC(=O)Nc2ccc3c(c2)OCO3)n(N)c1=O,.,.,.,.,.,/,/,/,/
CC(C)S(=O)(=O)c1cnc(N2CCOCC2)nc1N,.,.,16.3,.,.,.,.,.,.
CC1=C(C(=O)N2CCOCC2)C(c2c(F)cccc2F)NC(=O)N1 (stereo not given),.,.,.,.,.,/,/,/,/
CC1=CSC2=NC(=O)/C(=C/c3cccc(OC(=O)c4ccco4)c3)C(=N)N12,.,.,29,.,.,12%,.,.,.
NC(N)=NC1=NC(=O)C(Cc2ccccc2)S1 (stereo not given),.,.,.,.,.,/,/,/,/
CCOC(=O)c1cc(-c2ccc(OC)cc2)nn1-c1ccc(C(=O)O)cc1,.,.,6.5,.,.,.,.,.,.
Cc1nc(SCC(=O)Nc2cc(C(N)=O)cc(C(N)=O)c2)c2c(C)c(C)sc2n1,.,.,12.7,.,.,.,.,.,.
O=C(NCC1CCCCC1)c1ccc(F)cc1Cl,.,.,.,.,.,/,/,/,/
COc1ccc(-c2csc3ncnc(N4CCN(CCO)CC4)c23)cc1,.,.,.,.,.,/,/,/,/
Nc1cccc(-c2csc(-n3ncc(C(=O)O)c3C(F)(F)F)n2)c1,.,.,.,.,.,/,/,/,/
O=S(=O)(c1ccccc1Br)N1CCN(c2ncccn2)CC1,.,.,6.73,.,.,.,.,.,.
COc1ccc(-c2cc(-c3ccccc3)c(C#N)c(SCC(=O)O)n2)cc1,.,.,.,.,.,/,/,/,/
Cc1cccn2c(=O)nc(SCC(=O)Nc3ccc4c(c3)OCCO4)nc12,.,.,.,.,.,/,/,/,/
CCCCN1C(=O)NC(NC(=O)c2ccco2)(C(F)(F)F)C1=O (stereo not given),.,.,.,.,.,/,/,/,/
Cn1ccnc1CN1CCCCC1C(=O)Nc1ccc(Oc2cccnc2)cc1 (stereo not given),.,.,.,.,.,/,/,/,/
O=C(CSc1ccccc1)Nc1ccccc1N1CCOCC1,.,.,8.5,.,.,.,.,.,.
CCOC(=O)c1c(-c2ccccc2)nc2ccc(C)cn12,.,.,9.5,.,.,.,.,.,.
CC(=O)N1CCc2cc(Br)cc(S(=O)(=O)NCCN3CCCCC3C)c21 (stereo not given),.,.,9.1,.,.,.,.,.,.
COc1ccc(N2CCOCC2)c(NC(=O)COc2cccc(C)c2C)c1,.,.,12,.,.,.,.,.,.
Cn1c(N2CCN(C(c3ccccc3)c3ccccc3)CC2)nc2ccccc21,-7.1,.,7.5,.,.,.,.,.,.
SMILES,RGS4 pot,MrgX1 agonist,MrgX1 allo act,MrgX1 antagonist,RGS4 inh,MrgX1 allo conf,HEK293 Ca flux,HEK293 Ca counter,HEK293 Ca cntr2
N/C(=N\OC(=O)c1ccc(=O)n(Cc2ccc(Cl)cc2)c1)c1ccccn1,.,.,.,.,.,/,/,/,/
c1nc(N2CCC3(CC2)OCCO3)c2c3c(sc2n1)CCCC3,.,.,17,.,.,.,.,.,.
CC(NS(=O)(=O)/C=C/c1ccccc1)C(=O)O (stereo not given),.,.,10.4,.,.,.,.,.,.
CCc1ccc(/C=N/NC(=O)Cc2cccn2C)cc1,.,.,27,.,.,13%,.,.,.
Cc1ccc(-c2csc(NC(=O)c3ccccc3Cl)c2C(=O)O)cc1,.,.,6.6,.,.,.,.,.,.
N#Cc1c(-c2ccccc2)cc(-c2ccccc2)nc1SCC(=O)NCC(=O)O,.,.,19.3,.,.,.,.,.,.
CSc1ncccc1C(=O)NCc1ccc(C)cc1,.,.,.,.,.,/,/,/,/
Cc1ccc(N(CC2CO2)S(=O)(=O)c2ccc(C)cc2)cc1 (stereo not given),.,.,.,.,.,/,/,/,/
Cc1ccc(NC(=O)CN2c3cccc4cccc(c34)S2(=O)=O)cc1S(=O)(=O)N1CCOCC1,.,.,.,.,.,/,/,/,/
CCOC(=O)c1c(-c2cccs2)csc1N,.,.,8.4,.,.,.,.,.,.
CCOc1ccc(OCc2ccc(C(=O)N3CCCC3)o2)cc1,.,.,.,.,.,/,/,/,/
CC(C)CC(=O)Nc1ccc(C(=O)CN2CCC(C)CC2)cc1,.,.,.,.,.,/,/,/,/
Cn1nc(C(C)(C)C)c([N+](=O)[O-])c1C(=O)N1CCCCCC1,.,.,.,.,.,/,/,/,/
Cc1cccc(C)c1NC(=O)CN(C)C(=O)C1CCN(c2ncnc3sc(C)c(C)c23)CC1,.,.,.,.,.,/,/,/,/
Cc1nn(-c2ccc(N3CCCCC3)nn2)c(C)c1CCC(=O)Nc1cc(F)ccc1F,.,.,7.8,.,.,.,.,.,.
Cc1ccc2[nH]c(C(=O)N3CCCCC3)cc2c1,.,.,17,.,.,.,.,.,.
CCOc1ccc(NC(=O)NNC(=O)C(C)Oc2ccccc2OC)cc1 (stereo not given),.,.,.,.,.,/,/,/,/
COc1ccc(N(C(=O)COc2cccc(C)c2)S(=O)(=O)c2ccc(C)cc2)cc1,.,.,18,.,.,.,.,.,.
